Measured values from ChEMBL document CHEMBL5303300, “EUbOPEN Chemogenomics Library - Multiplex” (2023).
“And” between values parts separate entries of the source, which are not always exact repeats. Equal values may be shown once.

Key:
U2OS = experiment: Multiplex assay against U2OS; format: toxicity, cell-based; conditions: human, number of replicates 2
In short: (§1)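 Live cells carried four stains from seeding: Hoechst33342, BioTracker Green Microtubule Cytoskeleton Dye, MitoTracker Red and Annexin V Alexa Fluor 680. They were imaged on a CQ1 microscope at 37°C and 5% CO2 after compound addition. Using CellPathfinder machine-learning gating, cells were split into Hoechst high-intensity objects or normal cells, normal cells into healthy, pyknosed or fragmented nuclei, and pyknosed cells into mitotic or apoptotic; tubulin, mitochondrial-mass and membrane-permeability phenotypes are per cents of healthy-nucleus cells.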

HEK-293T = experiment: Multiplex assay against HEK293T; format: toxicity, cell-based; conditions: human, number of replicates 2; in short: as §1
[1] = 24 h, 10 µM, compound concentration 10 uM
[2] = 48 h, 1 µM, compound concentration 1 uM
[3] = 48 h, 10 µM, compound concentration 10 uM
[4] = 12 h, 1 µM, compound concentration 1 uM
[5] = 12 h, 10 µM, compound concentration 10 uM
[6] = 24 h, 1 µM, compound concentration 1 uM

COCCNC1CCC(Nc2cc(-c3csc(NCC4(C#N)CCOCC4)n3)c(Cl)cn2)CC1 (configuration not stated)
Population Fragmented Nuclei (%) (U2OS; [1]): 9% and 6%
Population Hoechst High Intensity Objects (%) (U2OS; [1]): 2% and 3%
Population Membrane Permeable-Phenotype (%) (U2OS; [1]): 0% and 20%
Population Mitochondria Different-Phenotype (%) (U2OS; [1]): 33% and 58%
Population Mitotic Cells (%) (U2OS; [1]): 8%
Population Normal (%) (U2OS; [1]): 97% and 96%
Population Pyknosed Nuclei (%) (U2OS; [1]): 84% and 60%
Population Tubulin-Different-Phenotype (%) (U2OS; [1]): 66% and 52%
Population Apoptotic (%) (U2OS; [2]): 98% and 78%
Population Fragmented Nuclei (%) (U2OS; [2]): 11% and 16%
Population Healthy Nuclei (%) (U2OS; [2]): 7% and 9%
Population Hoechst High Intensity Objects (%) (U2OS; [2]): 5% and 0%
Population Membrane Permeable-Phenotype (%) (U2OS; [2]): 53% and 66%
Population Mitochondria Different-Phenotype (%) (U2OS; [2]): 38% and 66%
Population Normal (%) (U2OS; [2]): 94% and 100%
Population Pyknosed Nuclei (%) (U2OS; [2]): 81% and 74%
Population Tubulin-Different-Phenotype (%) (U2OS; [2]): 69% and 100%
Population Apoptotic (%) (U2OS; [3]): 100% and 94%
Population Fragmented Nuclei (%) (U2OS; [3]): 9% and 5%
Population Healthy Nuclei (%) (U2OS; [3]): 6% and 16%
Population Hoechst High Intensity Objects (%) (U2OS; [3]): 2% and 3%
Population Membrane Permeable-Phenotype (%) (U2OS; [3]): 66% and 40%
Population Mitochondria Different-Phenotype (%) (U2OS; [3]): 66% and 80%
Population Mitotic Cells (%) (U2OS; [3]): 0% and 5%
Population Normal (%) (U2OS; [3]): 97% and 96%
Population Pyknosed Nuclei (%) (U2OS; [3]): 83% and 78%
Population Tubulin-Different-Phenotype (%) (U2OS; [3]): 66% and 72%
Population Apoptotic (%) (HEK-293T; [4]): 38% and 65%
Population Fragmented Nuclei (%) (HEK-293T; [4]): 4% and 2%
Population Healthy Nuclei (%) (HEK-293T; [4]): 81% and 83%
Population Hoechst High Intensity Objects (%) (HEK-293T; [4]): 7% and 9%
Population Membrane Permeable-Phenotype (%) (HEK-293T; [4]): 3% and 2%
Population Mitochondria Different-Phenotype (%) (HEK-293T; [4]): 50% and 51%
Population Mitotic Cells (%) (HEK-293T; [4]): 61% and 34%
Population Normal (%) (HEK-293T; [4]): 92% and 90%
Population Pyknosed Nuclei (%) (HEK-293T; [4]): 13% and 14%
Population Tubulin-Different-Phenotype (%) (HEK-293T; [4]): 76% and 80%
Total Cell Count (HEK-293T; [4]): 472 and 403
Population Apoptotic (%) (HEK-293T; [5]): 74% and 66%
Population Fragmented Nuclei (%) (HEK-293T; [5]): 1% and 2%
Population Healthy Nuclei (%) (HEK-293T; [5]): 77% and 83%
Population Hoechst High Intensity Objects (%) (HEK-293T; [5]): 10% and 12%
Population Membrane Permeable-Phenotype (%) (HEK-293T; [5]): 2% and 3%
Population Mitochondria Different-Phenotype (%) (HEK-293T; [5]): 69% and 65%
Population Mitotic Cells (%) (HEK-293T; [5]): 25% and 33%
Population Normal (%) (HEK-293T; [5]): 89% and 87%
Population Pyknosed Nuclei (%) (HEK-293T; [5]): 20% and 14%
Population Tubulin-Different-Phenotype (%) (HEK-293T; [5]): 96% and 94%
Total Cell Count (HEK-293T; [5]): 313 and 412
Population Apoptotic (%) (HEK-293T; [6]): 48% and 66%
Population Fragmented Nuclei (%) (HEK-293T; [6]): 2% and 4%
Population Healthy Nuclei (%) (HEK-293T; [6]): 88% and 83%
Population Hoechst High Intensity Objects (%) (HEK-293T; [6]): 13% and 16%
Population Membrane Permeable-Phenotype (%) (HEK-293T; [6]): 1% and 2%
Population Mitochondria Different-Phenotype (%) (HEK-293T; [6]): 62% and 58%
Population Mitotic Cells (%) (HEK-293T; [6]): 51% and 33%
Population Normal (%) (HEK-293T; [6]): 86% and 83%
Population Pyknosed Nuclei (%) (HEK-293T; [6]): 8% and 12%
Population Tubulin-Different-Phenotype (%) (HEK-293T; [6]): 72% and 74%
Total Cell Count (HEK-293T; [6]): 431 and 359
Population Apoptotic (%) (HEK-293T; [1]): 91% and 67%
Population Fragmented Nuclei (%) (HEK-293T; [1]): 3%
Population Healthy Nuclei (%) (HEK-293T; [1]): 82% and 87%
Population Hoechst High Intensity Objects (%) (HEK-293T; [1]): 15% and 21%
Population Membrane Permeable-Phenotype (%) (HEK-293T; [1]): 2%
Population Mitochondria Different-Phenotype (%) (HEK-293T; [1]): 81% and 75%
Population Normal (%) (HEK-293T; [1]): 84% and 78%
Population Pyknosed Nuclei (%) (HEK-293T; [1]): 14% and 8%
Population Tubulin-Different-Phenotype (%) (HEK-293T; [1]): 93% and 92%
Total Cell Count (HEK-293T; [1]): 294 and 402
Population Apoptotic (%) (HEK-293T; [2]): 55% and 65%
Population Fragmented Nuclei (%) (HEK-293T; [2]): 1% and 5%
Population Healthy Nuclei (%) (HEK-293T; [2]): 91% and 84%
Population Hoechst High Intensity Objects (%) (HEK-293T; [2]): 14% and 17%
Population Membrane Permeable-Phenotype (%) (HEK-293T; [2]): 1% and 2%
Population Mitochondria Different-Phenotype (%) (HEK-293T; [2]): 71% and 68%
Population Mitotic Cells (%) (HEK-293T; [2]): 45% and 34%
Population Normal (%) (HEK-293T; [2]): 85% and 82%
Population Pyknosed Nuclei (%) (HEK-293T; [2]): 7% and 9%
Population Tubulin-Different-Phenotype (%) (HEK-293T; [2]): 75%
Total Cell Count (HEK-293T; [2]): 317 and 304
Population Apoptotic (%) (HEK-293T; [3]): 92% and 82%
Population Fragmented Nuclei (%) (HEK-293T; [3]): 1% and 4%
Population Healthy Nuclei (%) (HEK-293T; [3]): 78% and 85%
Population Hoechst High Intensity Objects (%) (HEK-293T; [3]): 13% and 22%
Population Membrane Permeable-Phenotype (%) (HEK-293T; [3]): 3% and 1%
Population Mitochondria Different-Phenotype (%) (HEK-293T; [3]): 85% and 82%
Population Mitotic Cells (%) (HEK-293T; [3]): 7% and 17%
Population Normal (%) (HEK-293T; [3]): 86% and 77%
Population Pyknosed Nuclei (%) (HEK-293T; [3]): 19% and 9%
Population Tubulin-Different-Phenotype (%) (HEK-293T; [3]): 95% and 90%
Total Cell Count (HEK-293T; [3]): 237 and 368
